Data set [1] concerns CSNK2A1 mRNA. As to the kind of experiment: qPCR gene silencing in OVCAR3 cells. The data set is classed as cell-based. The note with it: 48 h, 10% FBS. Put shortly:
(§1)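 Cells were seeded at 50,000/well and treated with peptide complexes of CSNK2A1-targeting or non-targeting siRNA at increasing N:P ratios in McCoy's 5A/DMEM with 10% FBS. Medium was replaced after a PBS wash at 24 h, for 48 h total. CSNK2A1 mRNA was quantified by TaqMan qRT-PCR with 18S as reference.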
For orientation: Quantitative PCR measures a nucleic acid by following its amplification.

Data set [2] deals with MCF10a breast epithelial cells. Put plainly: Cell viability of healthy cells. The format is cell-based. The note with it: 48 h.
Data set [3] has as its system CSNK2A1 mRNA. Put plainly: qPCR gene silencing in CAOV3 cells. The format is cell-based. The note with it: CAOV3, 80:1 N:P ratio, 48 h. In outline: as §1
Another data set addresses T1, RNase A (Bos taurus, UniProt P61823).
T1 sequence (P61823 27-150): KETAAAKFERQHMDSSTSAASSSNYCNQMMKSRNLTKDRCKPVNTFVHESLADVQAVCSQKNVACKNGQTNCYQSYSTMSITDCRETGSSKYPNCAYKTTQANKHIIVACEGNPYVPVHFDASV
Put plainly: Protection of siRNA from RNase A degradation, agarose gel electrophoresis. The format is in vitro ADME. The note with it: complexes with siNT, 5 μg/mL RNase A, 37°C, 1 h, 6% SDS. Put shortly: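 Non-targeting siRNA (10 μM solution) was mixed with each peptide (10 μM solution in RNase-free water) at several N:P ratios and held 20 min at room temperature. Complexes or free siRNA were left untreated or exposed to 5 μg/mL RNase A at 37°C for 1 h, then dissociated with 6% SDS. Samples were run on 2% agarose at 100 V, ethidium bromide-stained and imaged for intact siRNA.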

Regarding WEADIVADIVADIVAGGG-(d)RRRRRRRRR [DIVA3], in the data set with CSNK2A1 mRNA [1] (OVCAR3, siCSNK2A1 complex at 60:1 versus siNT complex), the “CSNK2A1 mRNA silencing efficacy” value turned out to be 47%.

“WEADIVADIVWDIVADIVAGGG-(d)RRRRRRRRR [DIV3W]”: in data set [2], the “cytotoxic effects on healthy cells” value is given as “no cytotoxic effects were observed”. Besides, the “CSNK2A1 mRNA knockdown, maximum” value in the data set with CSNK2A1 mRNA [3] was determined as 80%. Besides, the “siRNA degradation after incubation with RNase A” value at RNase A is on record as “Minimal degradation”. On to “WEADIVADIVHDIVADIVAGGG-(d)RRRRRRRRR [DIV3H]”, for which the “CSNK2A1 mRNA silencing efficacy” value in the data set with CSNK2A1 mRNA [1] (OVCAR3, siCSNK2A1 complex at 80:1 versus siNT complex) is listed as 72%.

The record behind these values is paper PMC9530961 (Molecular Therapy. Nucleic Acids, 2022).
